Results on 38 variants are retold here after the RNAGym collection of RNA variant scans (doi:10.1126/science.aae0568).

Variants at the floor of the assay were thinned out.

Sequences and labels used below:
B1: tRNA (parent)
chain: GUUCCGUUGGCGUAAUGGUAACGCGUCUCCCUCCUAAGGAGAAGACUGCGGGUUCGAGUCCCGUACGGAACG

This series covers variants of B1. As to the kind of experiment: yeast fitness relative to wild type (ratio to wild type); higher = fitter; tRNA-Arg(CCU), competitive growth, 37 C, YPD. Put shortly: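 A pool of Saccharomyces cerevisiae strains, each with a tRNA-Arg(CCU) gene variant at the native genomic locus, was competed in YPD at 37°C for 24 hours across six parallel replicates. The variants had been chemically synthesised at a 3% per-site mutation rate over 69 sites, and gene amplicons before and after competition were read by 100-nucleotide paired-end sequencing. Darwinian fitness relative to wild type rested on changes in genotype frequencies. Genotypes required ≥ 100 starting reads, and estimates < 0.5 were set to 0.5.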
Consider GUUCCGUUGACGUAAUGGUAGCGCGUCUCCCUCCUAAGGAGAAGACUGCGGGUUCGAGUCCCGUACCGAACG [G10A A21G G67C], for which the yeast fitness was determined as 0.617. With GUUCCGUUGACGUAAUGGUCACGCGUCUCCCUCCUAAAGAAAAGACUGUGGGUUCGAGUCCCGUUCGGAACG [G10A A20C G38A G41A C49U A65U], the yeast fitness was at most 0.5. Take GUUCCGUUGACGUAAUGGUAGCGCGUCUACCUCCUAAGGAGAAGACUGCGGGCUCGAGUCGCGUACAGCACG [G10A A21G C29A U53C C61G G67A A69C]: the yeast fitness was at most 0.5. GUUCCGUUGACGUAUUGGUACCGCCUCUCCCUCCUAAGGAGAAGACUGCGGGUUCGAGUCCAGUACGGAACG [G10A A15U A21C G25C C62A]: the yeast fitness is at most 0.5. For GUUCCGUUGACGUAAUGGUACCGCGUCUCCCUCCUAAGGAGAAGACUGCGGGUUCGAGUCCCGUAUGGAACG [G10A A21C C66U], the yeast fitness is 0.531.

For GUUCCGUUGACGUUAUGGUAACGCGUCUCCCUCCUAAGGAGAAGACUGCGGGUUCGAGUCCCGUAUGGAACG [G10A A14U C66U], the yeast fitness is at most 0.5. Regarding GUUCCGUUGACGUAUUGGUAACGCGUCUCCCUCCUUAGGAGAAGACUGCGGGUUCGAGUCCCAUACGGAACG [G10A A15U A36U G63A], the yeast fitness was at most 0.5. Take GUUCCGUUGACGUGAUGGUAACGCGUCUCCCUCCUAAGGAGAAGACUGCGGGUUCGAGUCCCGUACGGAACG [G10A A14G]: the yeast fitness came out at 0.671.

As to GUUCCGUUGACGUCAUGGUAACGCGUCUCCCUCCUAAGGAGAAGACUGCGGGUUCGAGUCCCGUACGGAACG [G10A A14C], the yeast fitness was determined as 0.539.

In the case of GUUCCGUUGACGUACUGGUAACGCGUCUCCCUCCUAAGGAGAAGCCUGGGGGUUCGAGUCCCGUACGGAACG [G10A A15C A45C C49G], the yeast fitness is 0.553. For the variant GUUCCGUUGACGUACUGGUAACGCGUCUCCCUCAUAAGGAGAAGACUGCGGGUUCAAGUCCCGUACGGAACG [G10A A15C C34A G56A], the yeast fitness was at most 0.5.

Take GUUCCGUUGACGUAAUGGUUACGCGUCUCUCUCCUAAGGAGAAGACUGCGGGUUCAAGUCCCGUGAGCAACG [G10A A20U C30U G56A A65G C66A G68C]: the yeast fitness is at most 0.5. GUUCCGUUGACGUAAUGGUGACGCGUCUCCCUCCUAAGGAGAAGAUUGCUGGUUUGAGUCCCGUACGGAACG [G10A A20G C46U G50U C55U]: the yeast fitness was at most 0.5. Under GUUCCGUUGACGUACUGGUAACGCGUCUCCCUCCUAAGGAGAAGCCUGGGGGUUCGAGUCCCGUACUGCACG [G10A A15C A45C C49G G67U A69C] stands at most 0.5; under GUUCCGUUGACGUAAUGGUAGCGCGUCUCCCUCCUAAGGUGAAGACUGCGGGUUCGAGUCCCGUACGGAACG [G10A A21G A40U], 0.558. In the case of GUUCCGUUGACGUCAUGGUAACGCGUCUCCCACCUAAGGAGAAGACUGCGGGUUCGAGUCCCGUACGGAACG [G10A A14C U32A], the yeast fitness is at most 0.5. The value for GUUCCGUUGACGUAAUGGUGACGCGCCUCCCUCCUAAGGAGAAGACUGCGGGUUCGAGUCCCGUACGGCGCG [G10A A20G U26C A69C A70G] was at most 0.5. For GUUCCGUUGACGUAAUGGUGACGCGCCUCCCUCCUAAGAAGAAGACUGCAGGUUCGAGUCCCGUACGGAACG [G10A A20G U26C G39A G50A], the yeast fitness is at most 0.5. For GUUCCGUUGACGUACUGGUAACGCAUCUCCCUCCUAAGGAGAAGACUGCGGGUUGGAGCUCCGUACUGAACG [G10A A15C G25A C55G U59C C60U G67U], the yeast fitness was at most 0.5. Turning to GUUCCGUUGACGUUAUGGUGACGCGGCUCCGUCGUAAGGAGUCGACUGCCGGUUCGAGUCCCAUACGGAACG [G10A A14U A20G U26G C31G C34G A42U A43C G50C G63A], the yeast fitness is at most 0.5.

GUUCCGUUGACGUAAUGGUCACGCGUCUCCCUCCUAAAGAAAAGACUGCGGGUUCGAGUCCCGUCCGGAACG [G10A A20C G38A G41A A65C]: the yeast fitness was at most 0.5. The value for GUUCCGUUGACGUAAUGGUACCGCGUCUCCCUCCUAAGGAGAAGACUGCGGGUUCGAGUCGCGCACGGAACG [G10A A21C C61G U64C] was at most 0.5; that for GUUCCGUUGACGUAAUGGUGACGCGUCUCCCUCCUAAGGAAAAGACUGUGGGAUCGAGUCCCGUAGGGAACG [G10A A20G G41A C49U U53A C66G] was at most 0.5. With GUUCCGUUGACGUAUUGGUACCGCCUCUCCCUCCUAAGGAGAAGACUGCGGGUUCGAGUCCCGUAUUAAACG [G10A A15U A21C G25C C66U G67U G68A], the yeast fitness is at most 0.5. Regarding GUUCCGUUGACGUAGUGGUAACGCGUCUCCCUCGUAAGGAGAAGACUGCGGGUUCGAGUCCCGUACGAAACG [G10A A15G C34G G68A], the yeast fitness is at most 0.5.

Take GUUCCGUUGACGUAGUGGUAACGCGUCUCCCUCGUAAGGAGAAGACUGCGGGUUCGAGUCCCGUACGCAACG [G10A A15G C34G G68C]: the yeast fitness was at most 0.5. Take GUUCCGUUGACGUGAUGGUAACGCGUCUCCCUUCUAAGGAGAAGACUGCGGGUUCGAGUCCCGUACGGAACG [G10A A14G C33U]: the yeast fitness was at most 0.5. Under GUUCCGUUGACGUAAUGGUGACGCGUCUCCCUCCUAAGGAGAAGACUGCGGGUUCGAGUCCCGUACGGAACG [G10A A20G] stands 0.649; under GUUCCGUUGACGUAAUGGUUACGCGUCUCCCUCCUAAGGAGAAGACUGCGGGUUCGAGUCCCGUACGGAACG [G10A A20U], 0.786.

As to GUUCCGUUGACGUAGUGGUAACGCGUCUCCCUCCUAACGAGAAGACUGCGGGUUCGAGUCCCGUACGGAACG [G10A A15G G38C], the yeast fitness is at most 0.5. On to GUUCCGUUGACGUAAUGGUACCGCGUCUCCCUCCUAAGGAGAAGACUGCGGGUUCGUGUCCCGUACGGAACG [G10A A21C A57U], for which the yeast fitness was at most 0.5. As for GUUCCGUUGACGUACUGGUAACGCAUCUCCCUCCUAAGGAGAAGACUGCGGGUUCGAGUCCCGUACGGAACG [G10A A15C G25A], the yeast fitness came out at 0.582. GUUCCGUUGACGUGAUGGUAACGCGUUUCCCUCCUAAGGCGAAGACACCGGGUUCGAGUCCCGUACGGAACG [G10A A14G C27U A40C U47A G48C]: the yeast fitness is at most 0.5. On to GUUCCGUUGACGUAAUGGUCACGCGUCUCCCUCCUAAAGAAAAGACUGUGGGUUCGUGUCCCGUACGGAACG [G10A A20C G38A G41A C49U A57U], for which the yeast fitness was at most 0.5. In the case of GUUCCGUUGACGUAAUGGUCACGCGUGUCCCUCCUAAGGGGAAGACUGCGGGUUCGAGUCCCGUACGGACCG [G10A A20C C27G A40G A70C], the yeast fitness was at most 0.5. Under GUUCCGUUGACGUCAUGGUAACGCGUCUCCCUCUUAAGGAGGAGACUGCGGGUUCGAGUCCCGUUCGAAACG [G10A A14C C34U A42G A65U G68A] stands at most 0.5; under GUUCCGUUGACGUAAUGGUAGAGCGUCUCCAUCCUAAGGGGAAGAGUGCGGGUUCGAGUCCCGUACGGAACG [G10A A21G C22A C31A A40G C46G], at most 0.5. Consider GUUCCGUUGACGUAAUGGUAGCGAGUCUCCCUCCUAAGGAGAAGACUGCGGGUUCGAGUCCCGUAUGGAACG [G10A A21G C24A C66U], for which the yeast fitness is at most 0.5.
